# Test results: paper PMC7317421 (Clinical Pharmacology in Drug Development, 2020)
# Read-outs that look alike come from different tables or passages of the source.
# Experiments:
# [1] = humans; cited from earlier work
# [2] = Safety and tolerability: adverse events, vital signs, ECG; format: in vivo, human
# Procedure, shortened: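 Observed and self‑reported AEs, clinically significant physical‑exam changes and abnormal laboratory results were recorded. Vital signs and 12‑lead ECGs were monitored throughout. In Part 2, AEs were tallied separately for drug alone (days 1‑13) and for the periods with fructose/D2O. The safety set was everyone receiving ≥1 dose of study drug or fructose/D2O. Data were reviewed on an ongoing basis and summarized descriptively.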
# hepatic DNL = assay: Fructose-stimulated hepatic DNL inhibition; format: in vivo, human
# Procedure, shortened: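 Part 2, with baseline on day −6 and repeat on day 14 of dosing. On the evening/night before each challenge, subjects drank 4 doses of 70% D2O (60 mL each). Oral fructose 0.25 g/kg was then given every 30 min from 0 to 9.5 h, with dosing at 0 h. Body‑water deuterium was measured. Triglyceride‑palmitate was isolated from plasma by Folch extraction and TLC, and its methyl ester analysed by GC‑pyrolysis isotope‑ratio MS. Basal‑adjusted % newly made palmitate and AUEC10 were calculated.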
# [3] = format: in vivo, human; settings: for Median Tmax (range) / Cmax / t½: 100 mg single oral dose, Part 3; for Cmax: arithmetic mean (SD); for t½: mean ± SD
# [4] = rats; cited from earlier work
# [5] = Fasting and postprandial serum triglycerides and fasting lipids; format: in vivo, human
# Procedure, shortened: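 Part 2, randomized 4:1 to drug or placebo with food, once daily or every 12 hours on days 1‑14. Fasting lipids were sampled after overnight fasts over 16 days. Total cholesterol, direct LDL and HDL were run on an automated chemistry analyzer. Postprandial triglycerides: 12 serial samples over 24 h on days 0 and 12. AUEC by trapezoid rule, averaged as AUEC24/24 when first, last and ≥75% of samples were available. Baseline was the mean of 0‑h values on days 0‑1.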
# [6] = Plasma pharmacokinetics, single ascending oral doses after overnight fast; format: in vivo, human; settings: fasted, Part 1; for AUC0‐∞ / Cmax: arithmetic mean (SD); for t½: mean ± SD
# Procedure, shortened: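 Randomized, double‑blind, placebo‑controlled interleaving crossover in 2 cohorts of 8. Each cohort received 4 ascending single doses, ≥10 days apart, taken with water after a ≥10‑h overnight fast. Blood sampled up to 72 h postdose. Plasma was extracted by protein precipitation with a stable‑isotope internal standard and measured by LC‑MS/MS with calibration 2.00–1000 ng/mL (LLOQ 2.00 ng/mL). Noncompartmental parameters were summarized descriptively by dose.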
# [7] = monkeys; cited from earlier work
# [8] = Platelet count and mean platelet volume; format: in vivo, human
# [9] = format: in vivo, human; settings: for AUCtau / Cmax: mean (SD)
# [10] = 100 mg single dose, high‐fat meal vs fasted
# [11] = 100 mg every 12 hours, same withdrawn subject
structure (smiles),measurement,setting,value
Cc1nc2ccc(C(=O)N3CCC4(CC3)CC(=O)c3c(cnn3C(C)C)C4)cc2[nH]1 [PF‐05175157],platelet count,[1],decreased platelet count
COc1cc(C(=O)N2CCC3(CC2)CC(=O)c2c(cnn2C(C)C)C3)cc(-c2ccc(C(=O)O)cc2)n1 [PF‐05221304],subjects with AEs,"[2]; Part 1 (single doses, PF‐05221304 or placebo periods)",5 subjects
same,subjects with AEs,[2]; Part 3 (100 mg single dose fed/fasted),3 subjects
same,vital signs or cardiac conduction intervals (12‐lead ECG),[2]; all parts,no clinically significant changes
same,tolerability,"[2]; single 1‐240 mg, repeated 2‐200 mg daily",well tolerated at all doses
same,maximum tolerated dose,"[2]; up to 240 mg single, 200 mg/day repeated",not identified
same,"Adjusted % inhibition of newly made triglyceride‐palmitate (DNL), AUEC10","hepatic DNL; 10 mg Q12H, day 14 vs baseline (day −6)",80.0%
same,hepatic DNL inhibition over a 10‐hour period postdose,hepatic DNL; doses <40 mg/day,≤ 80%
same,"inhibition of DNL (AUEC of newly made triglyceride‐palmitate), near‐maximal","hepatic DNL; doses ≥40 mg/day, 14 days",> 90%
same,Geometric mean AUC0‐∞,"[3]; 100 mg single dose, fasted",79 320 ng·h/mL
same,geometric mean Cmax,"[3]; 100 mg single dose, fasted, CV% 25%",7479 ng/mL
same,Geometric mean AUC0‐∞,"[3]; 100 mg single dose, fed",72 360 ng·h/mL
same,geometric mean Cmax,"[3]; 100 mg single dose, fed, CV% 41%",5592 ng/mL
same,decrease of AUC0‐∞ with food,[3]; [10],~9%
same,plasma Cmax reduction with food,[3]; [10],25%
same,Median Tmax (range),[3]; fasted state,2.5 (1.0‐3.0) h
same,Cmax,[3]; fasted state,7671 (1699.8) ng/mL
same,t½,[3]; fasted state,12.3 ± 2.0 h
same,Median Tmax (range),[3]; fed state,5.0 (2.0‐8.0) h
same,Cmax,[3]; fed state,5947 (1982.1) ng/mL
same,t½,[3]; fed state,13.2 ± 3.5 h
same,asymmetric hepatic distribution,[4],≥ 100 fold
same,elevated fasting serum triglyceride levels (1 subject),[5]; [11],2.1 fold
same,elevated postprandial serum triglyceride levels (1 subject),[5]; [11],2.6 fold
same,fasting and postprandial serum triglyceride levels,[5]; repeated daily doses ≥40 mg/day,increased
same,Median Tmax (range),[6]; 1 mg single oral dose,2.0 (1.0‐3.0) h
same,AUC0‐∞,[6]; 1 mg single oral dose,670.5 (182.2) ng·h/mL
same,Cmax,[6]; 1 mg single oral dose,48.3 (8.2) ng/mL
same,t½,[6]; 1 mg single oral dose,13.6 ± 3.4 h
same,Median Tmax (range),[6]; 3 mg single oral dose,2.5 (1.1‐4.0) h
same,AUC0‐∞,[6]; 3 mg single oral dose,2508 (476.0) ng·h/mL
same,Cmax,[6]; 3 mg single oral dose,177.0 (46.3) ng/mL
same,t½,[6]; 3 mg single oral dose,13.5 ± 3.5 h
same,Median Tmax (range),[6]; 10 mg single oral dose,3.0 (1.0‐5.0) h
same,AUC0‐∞,[6]; 10 mg single oral dose,8603 (1603.8) ng·h/mL
same,Cmax,[6]; 10 mg single oral dose,608.5 (134.0) ng/mL
same,t½,[6]; 10 mg single oral dose,18.3 ± 2.3 h
same,Median Tmax (range),[6]; 30 mg single oral dose,2.0 (0.5‐4.0) h
same,Cmax,[6]; 30 mg single oral dose,2008 (421.7) ng/mL
same,t½,[6]; 30 mg single oral dose,17.6 ± 2.6 h
same,Median Tmax (range),[6]; 100 mg single oral dose,2.0 (1.0‐4.0) h
same,Cmax,[6]; 100 mg single oral dose,7435 (1904.5) ng/mL
same,t½,[6]; 100 mg single oral dose,16.0 ± 3.6 h
same,Median Tmax (range),[6]; 200 mg single oral dose,2.0 (0.5‐4.0) h
same,t½,[6]; 200 mg single oral dose,15.3 ± 3.4 h
same,Median Tmax (range),[6]; 240 mg single oral dose,1.5 (1.0‐4.0) h
same,t½,[6]; 240 mg single oral dose,15.2 ± 2.8 h
same,asymmetric hepatic distribution,[7],≥ 100 fold
same,"maximum decline from day 0 in platelet count (1 subject, moderate AE)","[8]; 100 mg every 12 hours, day 13 + 24 hours, one person",53 000 /µL
same,platelet volume,[8]; doses ≥20 mg/day administered every 12 hours,increases in platelet volume
same,platelet count,[8]; repeated doses ≤40 mg/day,No change in platelet count
same,platelet count,[8]; repeated dosing ≥60 mg/day,gradual decline in platelet count from day 7 onward
same,lowest platelet count observed,"[8]; repeated dosing, Part 2",≥ 100 000 /µL
same,platelet count,"[8]; single doses, 1‐ to 240‐mg dose range",did not change
same,Median Tmax (range),"[9]; Day 1, 1 mg every 12 hours",3.0 (3.0‐5.0) h
same,AUCtau,"[9]; Day 1, 1 mg every 12 hours",384.5 (71.1) ng·h/mL
same,Cmax,"[9]; Day 1, 1 mg every 12 hours",54.4 (9.0) ng/mL
same,Median Tmax (range),"[9]; Day 1, 3 mg every 12 hours",5.0 (2.0‐6.0) h
same,AUCtau,"[9]; Day 1, 3 mg every 12 hours",1038 (131.4) ng·h/mL
same,Cmax,"[9]; Day 1, 3 mg every 12 hours",142.7 (21.2) ng/mL
same,Median Tmax (range),"[9]; Day 1, 10 mg every 12 hours",3.5 (1.0‐5.0) h
same,AUCtau,"[9]; Day 1, 10 mg every 12 hours",3811 (767.3) ng·h/mL
same,Cmax,"[9]; Day 1, 10 mg every 12 hours",584.6 (91.2) ng/mL
same,Median Tmax (range),"[9]; Day 1, 30 mg every 12 hours",5.0 (3.0‐5.0) h
same,Cmax,"[9]; Day 1, 30 mg every 12 hours",1689 (256.7) ng/mL
same,Median Tmax (range),"[9]; Day 1, 40 mg once daily",4.0 (2.0‐8.0) h
same,Cmax,"[9]; Day 1, 40 mg once daily",1986 (591.8) ng/mL
same,Median Tmax (range),"[9]; Day 1, 100 mg every 12 hours",3.5 (0.5‐5.0) h
same,Cmax,"[9]; Day 1, 100 mg every 12 hours",6831 (1388.6) ng/mL
same,Median Tmax (range),"[9]; Day 1, 100 mg once daily",4.0 (2.0‐6.0) h
same,Cmax,"[9]; Day 1, 100 mg once daily",5965 (1252.2) ng/mL
same,Median Tmax (range),"[9]; Day 7, 1 mg every 12 hours",3.0 (2.0‐5.0) h
same,AUCtau,"[9]; Day 7, 1 mg every 12 hours",760.4 (202.4) ng·h/mL
same,Cmax,"[9]; Day 7, 1 mg every 12 hours",91.4 (19.3) ng/mL
same,Median Tmax (range),"[9]; Day 7, 3 mg every 12 hours",5.0 (3.0‐5.1) h
same,AUCtau,"[9]; Day 7, 3 mg every 12 hours",2264 (484.8) ng·h/mL
same,Cmax,"[9]; Day 7, 3 mg every 12 hours",283.1 (49.1) ng/mL
same,Median Tmax (range),"[9]; Day 7, 10 mg every 12 hours",5.0 (5.0‐6.0) h
same,AUCtau,"[9]; Day 7, 10 mg every 12 hours",8334 (2131.6) ng·h/mL
same,Cmax,"[9]; Day 7, 10 mg every 12 hours",1009 (215.9) ng/mL
same,Median Tmax (range),"[9]; Day 7, 30 mg every 12 hours",5.0 (3.0‐6.0) h
same,Cmax,"[9]; Day 7, 30 mg every 12 hours",3229 (741.0) ng/mL
same,Median Tmax (range),"[9]; Day 7, 40 mg once daily",4.0 (3.0‐6.0) h
same,Cmax,"[9]; Day 7, 40 mg once daily",2654 (674.6) ng/mL
same,Median Tmax (range),"[9]; Day 7, 100 mg every 12 hours",3.5 (3.0‐5.0) h
same,Median Tmax (range),"[9]; Day 7, 100 mg once daily",4.0 (2.0‐6.0) h
same,Cmax,"[9]; Day 7, 100 mg once daily",7894 (1117.5) ng/mL
same,excreted in urine as unchanged drug over the dosing interval (Aeτ),"[9]; day 7, Part 2",Less than 1%
same,accumulation for AUCtau,[9]; every‐12‐hour dosing,approximately 2 fold
same,median Tmax,[9]; multiple oral doses 1‐100 mg every 12 hours and 40‐100 mg once daily with food,3 to 5 h
same,accumulation for AUCtau,[9]; once‐daily dosing,approximately 1.5 fold
same,steady state achieved (trough concentrations),"[9]; repeated dosing, Part 2",≤ 7 days
